Source: ChEMBL document CHEMBL3352189 (J Med Chem, 2014)
pEC50: −log10 of the molar value. Active and inactive are the calls of the source. The calls are words filed in the database; no cut-off is given here.

Assays:
Mus musculus [1] = experiment: Toxicity in Venezuelan equine encephalitis virus TC83 infected C3H/HeN mouse assessed as induction of hunched posture at 40 mg/kg/day, ip BID for 4 days; assay type: organism-based; set-up: route intraperitoneal; conditions: in vivo, 96 h
[2] = biological target: Alpha-1A adrenergic receptor (Rattus norvegicus) (UniProt P43140); experiment: Displacement of [3H]prazosin from rat adrenergic alpha1A receptor at 10 uM
[3] = biological target: L-type calcium channel, benzothiazepine site (Rattus norvegicus, UniProt P22002+P27732+Q02485); experiment: Displacement of [3H]diltiazem from rat calcium channel L-Type benzothiazepine site at 10 uM; assay type: protein assay; conditions: probe [3H]diltiazem
Rattus norvegicus [4] = organism: Rattus norvegicus; experiment: Displacement of [125I]omega-Conotoxin GVIA from rat N-type calcium channel at 10 uM
[5] = biological target: Endothelin-1 receptor (Homo sapiens) (UniProt P25101); experiment: Displacement of [125I]endothelin-1 from human ETA receptor at 10 uM
[6] = biological target: Endothelin receptor type B (Homo sapiens) (UniProt P24530); experiment: Displacement of [125I]endothelin-1 from human ETB receptor at 10 uM
[7] = biological target: T1, GABA-A receptor; anion channel (Homo sapiens) (UniProt P14867+P47870+P18507+P28472+P48169+Q99928+Q9UN88+P34903+O00591+O14764+Q8N1C3+P18505+P78334+P47869+P31644+Q16445); experiment: Displacement of ABC from rat GABAA receptor central flunitrazepam site at 10 uM; assay type: protein-complex assay; conditions: target entry is the homologue from another species
[8] = biological target: T1, GABA-A receptor; anion channel (Homo sapiens); experiment: Displacement of ABC from rat GABAA receptor central muscimol site at 10 uM; assay type: protein-complex assay; conditions: target entry is the homologue from another species
[9] = biological target: Gamma-aminobutyric acid type B receptor subunit 1 (Homo sapiens) (UniProt Q9UBS5); experiment: Displacement of [3H]CGP-54626 from human GABA B1A receptor at 10 uM
[10] = biological target: Glutamate NMDA receptor (Rattus norvegicus) (UniProt P35439+Q00959+Q00960+Q00961+Q62645+Q8VHN2+Q9R1M7); experiment: Displacement of [3H]CGP-39653 from rat NMDA receptor agonist binding site binding site at 10 uM; assay type: protein-complex assay
[11] = biological target: Histamine H1 receptor (Homo sapiens) (UniProt P35367); experiment: Displacement of [3H]pyrilamine from human histamine H1 receptor at 10 uM
[12] = biological target: Histamine H2 receptor (Homo sapiens) (UniProt P25021); experiment: Displacement of [125I]aminopotentidine from human histamine H2 receptor at 10 uM
Rattus norvegicus [13] = organism: Rattus norvegicus; experiment: Displacement of [3H]idazoxan from rat Imidazole receptor 2 at 10 uM
Mus musculus [14] = organism: Mus musculus; experiment: Displacement of [125I]interleukin-1beta from mouse IL1 receptor at 10 uM
[15] = biological target: Melatonin-related receptor (Homo sapiens) (UniProt Q13585); experiment: Displacement of [125I]2-Iodomelatonin from human MT1 receptor at 10 uM
[16] = biological target: Muscarinic acetylcholine receptor M1 (Homo sapiens) (UniProt P11229); experiment: Displacement of [3H]N-Methylscopolamine from human muscarinic M1 receptor at 10 uM
[17] = biological target: Neuropeptide Y receptor type 1 (Homo sapiens) (UniProt P25929); experiment: Displacement of [125I]Peptide YY from human neuropeptide Y Y1 receptor at 10 uM
[18] = biological target: Kappa-type opioid receptor (Homo sapiens) (UniProt P41145); experiment: Displacement of [3H]diprenorphine from human kappa opiate receptor at 10 uM
Rattus norvegicus [19] = organism: Rattus norvegicus; experiment: Displacement of [35S]ATP-alphaS from rat P2Y channel at 10 uM
[20] = biological target: 5-hydroxytryptamine receptor 2B (Homo sapiens) (UniProt P41595); experiment: Displacement of [3H]lysergic acid diethylamide from human 5HT2B receptor at 10 uM
[21] = biological target: Sigma non-opioid intracellular receptor 1 (Homo sapiens) (UniProt Q99720); experiment: Displacement of [3H]haloperidol from human sigma1 receptor at 10 uM
[22] = biological target: Substance-P receptor (Homo sapiens) (UniProt P25103); experiment: Displacement of [3H]substance P from human NK1 receptor 2 at 10 uM
Rattus norvegicus [23] = organism: Rattus norvegicus; experiment: Displacement of [3H]GABA from rat GABA transporter at 10 uM
[24] = biological target: Sodium-dependent noradrenaline transporter (Homo sapiens) (UniProt P23975); experiment: Displacement of [125I]RTI-55 from human NET at 10 uM
[25] = biological target: Sodium-dependent serotonin transporter (Homo sapiens) (UniProt P31645); experiment: Displacement of [3H]paroxetine from human SERT at 10 uM
[26] = Cytotoxicity against african green monkey Vero 76 cells after 3 days by Celltiter-Glo reagent based assay; assay type: cell-based; conditions: chlorocebus sabaeus, vero 76, 72 h
Method in brief: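 Vero 76 cells were seeded overnight at 12 000/well and given an 8-point 2-fold compound series (20 mM DMSO stock) in EMEM/10% FBS with no virus. Viability was read by CellTiter-Glo after 3 days relative to untreated cells. Run in duplicate; CC50 from a four-parameter logistic or sigmoidal fit.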

[27] = system: Venezuelan equine encephalitis virus; experiment: Antiviral activity against Venezuelan equine encephalitis virus TrD infected in Vero 76 cells assessed as reduction in virus-induced cytopathic effect after 2 days by Celltiter-Glo reagent based assay; assay type: functional, organism-based; conditions: Vero 76, 48 h
[28] = system: Venezuelan equine encephalitis virus; experiment: Antiviral activity against Venezuelan equine encephalitis virus TrD infected in Vero 76 cells assessed as reduction in viral titer at 5 uM by crystal violet staining based microplaque assay relative to untreated control; assay type: functional, organism-based
[29] = Chemical stability in presence of 5x DTT assessed as parent compound remaining incubated for 8 hrs; assay type: physicochemical; conditions: read-out: Stability
[30] = Stability in 1:1 PBS/acetonitrile assessed as parent compound remaining; assay type: physicochemical; conditions: buffer
Method in brief: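 Aqueous stability measured after 48 h incubation, in PBS pH 7.4 or in 1:1 PBS/acetonitrile; reported as % parent remaining.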

[31] = Protein binding in human plasma at 10 uM; assay type: ADME, cell-free; conditions: read-out: PPB (converted)
Cytochrome P450 1A2 = Cytochrome P450 1A2 (Homo sapiens, UniProt P05177); experiment: Inhibition of human CYP1A2 at 10 uM; assay type: ADME
Method in brief: (§1)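 Human CYP inhibition run with reference inhibitors as controls: α-naphthoflavone for CYP1A2 and ketoconazole for CYP3A4.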

CYP2C19 = CYP2C19 (Homo sapiens, UniProt P33261); experiment: Inhibition of human CYP2C19 at 10 uM; assay type: ADME
CYP3A4 = CYP3A4 (Homo sapiens, UniProt P08684); experiment: Inhibition of human CYP3A4 at 10 uM; assay type: ADME; method in brief: as §1
[32] = Drug concentration in C57BL/6 mouse brain at 1 mg/kg, ip administered as single dose measured after 120 mins by LC/MS analysis based RACE assay; assay type: ADME, organism-based; set-up: dose 1 mg/kg, route intraperitoneal; conditions: read-out: Drug uptake
Method in brief: (§2)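 Brain tissue taken at the terminal 120 min point after one intraperitoneal dose (1, 5 or 10 mg/kg) in C57BL/6 mice, 3 per group, with a vehicle cohort. Drug level measured by LC/MS, averaging two injections per sample; reported as mean ± standard deviation, μM.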

[33] = Drug concentration in C57BL/6 mouse brain at 10 mg/kg, ip administered as single dose measured after 120 mins by LC/MS analysis based RACE assay; assay type: ADME, organism-based; set-up: dose 10 mg/kg, route intraperitoneal; conditions: read-out: Drug uptake; method in brief: as §2

Chain of Cytochrome P450 1A2 (P05177 whole entry): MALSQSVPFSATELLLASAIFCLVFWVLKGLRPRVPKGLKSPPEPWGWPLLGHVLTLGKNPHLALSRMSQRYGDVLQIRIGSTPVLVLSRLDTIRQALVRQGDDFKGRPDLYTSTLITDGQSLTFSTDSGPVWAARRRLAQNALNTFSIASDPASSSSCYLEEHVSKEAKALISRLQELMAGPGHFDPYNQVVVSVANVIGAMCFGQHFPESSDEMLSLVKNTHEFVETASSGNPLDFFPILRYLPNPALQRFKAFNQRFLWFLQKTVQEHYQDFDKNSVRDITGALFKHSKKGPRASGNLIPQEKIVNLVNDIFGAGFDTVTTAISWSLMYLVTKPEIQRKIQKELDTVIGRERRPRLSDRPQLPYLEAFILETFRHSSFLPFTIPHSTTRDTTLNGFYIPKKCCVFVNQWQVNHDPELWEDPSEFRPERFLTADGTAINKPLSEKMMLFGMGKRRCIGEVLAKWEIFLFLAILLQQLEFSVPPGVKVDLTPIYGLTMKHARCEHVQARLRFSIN
Chain of Kappa-type opioid receptor (Homo sapiens) (P41145 whole entry): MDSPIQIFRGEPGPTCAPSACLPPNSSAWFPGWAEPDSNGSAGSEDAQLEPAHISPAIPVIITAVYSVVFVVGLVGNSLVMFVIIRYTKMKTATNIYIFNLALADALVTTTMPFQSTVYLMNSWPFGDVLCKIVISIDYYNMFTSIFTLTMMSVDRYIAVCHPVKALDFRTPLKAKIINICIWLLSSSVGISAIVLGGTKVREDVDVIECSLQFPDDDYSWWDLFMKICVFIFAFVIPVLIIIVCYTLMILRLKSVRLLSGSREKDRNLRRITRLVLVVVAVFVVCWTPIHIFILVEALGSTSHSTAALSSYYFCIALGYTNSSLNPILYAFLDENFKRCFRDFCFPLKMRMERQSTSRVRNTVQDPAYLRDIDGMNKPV
Chain of Melatonin-related receptor (Homo sapiens) (Q13585 whole entry): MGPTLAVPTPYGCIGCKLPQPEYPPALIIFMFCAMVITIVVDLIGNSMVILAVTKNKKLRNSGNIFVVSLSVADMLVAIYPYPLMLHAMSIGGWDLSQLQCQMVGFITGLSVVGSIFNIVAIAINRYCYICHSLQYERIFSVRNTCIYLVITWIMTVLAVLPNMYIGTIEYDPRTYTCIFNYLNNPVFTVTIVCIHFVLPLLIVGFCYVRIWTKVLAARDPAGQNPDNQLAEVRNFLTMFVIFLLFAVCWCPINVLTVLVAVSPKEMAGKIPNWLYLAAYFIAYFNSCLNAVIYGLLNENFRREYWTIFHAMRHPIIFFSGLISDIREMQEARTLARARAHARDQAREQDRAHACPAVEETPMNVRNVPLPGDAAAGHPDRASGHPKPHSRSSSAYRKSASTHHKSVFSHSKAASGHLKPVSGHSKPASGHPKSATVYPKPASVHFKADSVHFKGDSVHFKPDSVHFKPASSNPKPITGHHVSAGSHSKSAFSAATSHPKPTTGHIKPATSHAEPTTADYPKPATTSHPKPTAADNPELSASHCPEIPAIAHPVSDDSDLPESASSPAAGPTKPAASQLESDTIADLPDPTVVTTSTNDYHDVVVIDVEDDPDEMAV
Chain of Muscarinic acetylcholine receptor M1 (Homo sapiens) (P11229 whole entry): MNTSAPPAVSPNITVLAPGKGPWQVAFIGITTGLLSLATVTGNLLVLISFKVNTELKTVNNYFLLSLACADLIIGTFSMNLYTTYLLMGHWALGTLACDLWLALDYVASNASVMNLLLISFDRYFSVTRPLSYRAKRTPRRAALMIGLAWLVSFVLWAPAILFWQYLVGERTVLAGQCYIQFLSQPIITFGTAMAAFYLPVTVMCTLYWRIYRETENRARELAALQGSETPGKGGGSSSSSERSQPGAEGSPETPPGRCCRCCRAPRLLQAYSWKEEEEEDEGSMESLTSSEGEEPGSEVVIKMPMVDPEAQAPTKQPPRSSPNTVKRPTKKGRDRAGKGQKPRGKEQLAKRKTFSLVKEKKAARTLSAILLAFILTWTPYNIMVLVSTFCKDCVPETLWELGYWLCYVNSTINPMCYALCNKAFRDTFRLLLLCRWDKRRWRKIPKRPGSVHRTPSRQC
Chain of Endothelin-1 receptor (Homo sapiens) (P25101 whole entry): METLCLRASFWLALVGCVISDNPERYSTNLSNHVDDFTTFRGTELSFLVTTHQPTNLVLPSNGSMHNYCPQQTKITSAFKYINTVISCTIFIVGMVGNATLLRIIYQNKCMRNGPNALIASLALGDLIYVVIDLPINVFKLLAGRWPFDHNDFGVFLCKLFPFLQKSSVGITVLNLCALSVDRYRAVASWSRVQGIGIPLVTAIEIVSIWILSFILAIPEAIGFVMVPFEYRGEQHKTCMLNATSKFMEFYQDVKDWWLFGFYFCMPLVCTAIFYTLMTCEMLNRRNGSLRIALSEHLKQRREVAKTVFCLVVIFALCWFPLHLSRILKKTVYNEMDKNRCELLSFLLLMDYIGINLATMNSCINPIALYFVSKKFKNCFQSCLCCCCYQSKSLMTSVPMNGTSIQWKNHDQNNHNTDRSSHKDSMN
Chain of Substance-P receptor (Homo sapiens) (P25103 whole entry): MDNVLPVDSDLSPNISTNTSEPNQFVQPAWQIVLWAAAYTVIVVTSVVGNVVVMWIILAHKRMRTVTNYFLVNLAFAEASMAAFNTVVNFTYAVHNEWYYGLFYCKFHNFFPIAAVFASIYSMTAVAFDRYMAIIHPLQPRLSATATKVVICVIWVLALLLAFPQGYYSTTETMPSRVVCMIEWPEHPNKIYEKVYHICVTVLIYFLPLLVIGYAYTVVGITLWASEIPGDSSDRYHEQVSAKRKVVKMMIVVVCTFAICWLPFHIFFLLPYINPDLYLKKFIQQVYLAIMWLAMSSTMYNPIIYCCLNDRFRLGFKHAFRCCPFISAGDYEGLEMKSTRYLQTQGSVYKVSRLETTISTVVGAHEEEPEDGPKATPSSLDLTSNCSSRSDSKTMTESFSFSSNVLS
Chain of Histamine H1 receptor (Homo sapiens) (P35367 whole entry): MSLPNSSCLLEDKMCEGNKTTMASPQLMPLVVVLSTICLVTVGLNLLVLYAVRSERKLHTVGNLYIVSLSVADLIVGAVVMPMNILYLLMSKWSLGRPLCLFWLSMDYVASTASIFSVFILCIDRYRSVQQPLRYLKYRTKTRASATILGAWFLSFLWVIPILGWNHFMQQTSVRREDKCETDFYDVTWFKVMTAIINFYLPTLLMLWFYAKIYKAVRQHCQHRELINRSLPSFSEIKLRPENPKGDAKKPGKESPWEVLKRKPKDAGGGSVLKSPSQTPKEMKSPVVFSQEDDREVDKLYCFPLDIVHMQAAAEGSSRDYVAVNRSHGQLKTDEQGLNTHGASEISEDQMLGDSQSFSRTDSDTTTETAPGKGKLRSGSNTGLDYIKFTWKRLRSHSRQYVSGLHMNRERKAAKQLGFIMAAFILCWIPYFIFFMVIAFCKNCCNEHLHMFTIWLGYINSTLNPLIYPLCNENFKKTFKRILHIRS
Chain of Sodium-dependent serotonin transporter (Homo sapiens) (P31645 whole entry, looked up): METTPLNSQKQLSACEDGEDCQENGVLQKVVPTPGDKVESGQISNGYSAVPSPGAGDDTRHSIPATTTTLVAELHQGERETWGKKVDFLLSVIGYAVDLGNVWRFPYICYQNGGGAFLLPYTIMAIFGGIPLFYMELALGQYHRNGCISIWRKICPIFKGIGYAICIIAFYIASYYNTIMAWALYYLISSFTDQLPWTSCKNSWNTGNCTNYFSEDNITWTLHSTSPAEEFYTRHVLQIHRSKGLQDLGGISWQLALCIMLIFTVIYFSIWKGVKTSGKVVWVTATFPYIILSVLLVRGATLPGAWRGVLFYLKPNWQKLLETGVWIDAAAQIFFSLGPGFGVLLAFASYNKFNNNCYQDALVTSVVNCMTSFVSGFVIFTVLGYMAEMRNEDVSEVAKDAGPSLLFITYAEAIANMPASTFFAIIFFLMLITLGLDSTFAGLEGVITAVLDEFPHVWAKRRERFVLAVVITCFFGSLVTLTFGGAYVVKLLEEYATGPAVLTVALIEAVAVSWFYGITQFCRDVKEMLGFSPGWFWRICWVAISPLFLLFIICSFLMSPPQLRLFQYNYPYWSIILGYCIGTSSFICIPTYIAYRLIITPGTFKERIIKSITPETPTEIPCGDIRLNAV
Chain of Sigma non-opioid intracellular receptor 1 (Homo sapiens) (Q99720 whole entry): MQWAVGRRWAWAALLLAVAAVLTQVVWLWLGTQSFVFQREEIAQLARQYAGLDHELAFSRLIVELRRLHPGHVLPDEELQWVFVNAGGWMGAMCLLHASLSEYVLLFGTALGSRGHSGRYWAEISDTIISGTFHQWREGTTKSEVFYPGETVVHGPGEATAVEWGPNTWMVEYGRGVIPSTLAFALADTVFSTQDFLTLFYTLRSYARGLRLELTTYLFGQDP
Chain of Sodium-dependent noradrenaline transporter (Homo sapiens) (P23975 whole entry): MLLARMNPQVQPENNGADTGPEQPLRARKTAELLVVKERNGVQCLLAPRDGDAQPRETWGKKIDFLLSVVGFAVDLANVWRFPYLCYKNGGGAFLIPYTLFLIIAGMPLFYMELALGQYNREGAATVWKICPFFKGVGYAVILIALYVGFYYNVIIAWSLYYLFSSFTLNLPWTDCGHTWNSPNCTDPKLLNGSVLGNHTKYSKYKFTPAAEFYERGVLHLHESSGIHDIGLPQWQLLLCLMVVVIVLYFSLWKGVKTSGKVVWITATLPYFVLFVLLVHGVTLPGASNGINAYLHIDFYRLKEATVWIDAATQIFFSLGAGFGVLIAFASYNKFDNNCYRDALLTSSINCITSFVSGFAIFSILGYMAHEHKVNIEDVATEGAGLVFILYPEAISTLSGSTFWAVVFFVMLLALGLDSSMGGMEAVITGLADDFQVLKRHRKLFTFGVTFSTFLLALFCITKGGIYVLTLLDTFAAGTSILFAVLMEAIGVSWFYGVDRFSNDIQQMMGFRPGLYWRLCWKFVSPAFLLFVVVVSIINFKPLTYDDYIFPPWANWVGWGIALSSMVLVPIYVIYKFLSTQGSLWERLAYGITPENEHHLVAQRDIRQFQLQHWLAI

In the case of `CN1CCN(C)/C(=N/c2ccc([N+](=O)[O-])cc2C(=O)Nc2ccccc2)C1`, the Activity (Mus musculus [1]) was “Non-toxic”, the inhibition [2] was 4.41% and the inhibition at 10 µM [3] was 7.06%. It also gave an inhibition (Rattus norvegicus [4]) of 22.7%, an inhibition [5] of 7.78% and an inhibition [6] of 8.32%. The inhibition [7] was 15.2%, the inhibition [8] was 0.52% and the inhibition [9] was 35.9%. For the same compound, the inhibition [10] was -2.6%, the inhibition [11] was 12.3% and the inhibition [12] was 20.4%. It also gave an inhibition (Rattus norvegicus [13]) of 14.4%, an inhibition (Mus musculus [14]) of 3.11% and an inhibition [15] of 18%. The inhibition [16] was 0.73%, the inhibition [17] was 25.9% and the inhibition [18] was 9.71%. It also gave an inhibition (Rattus norvegicus [19]) of 6.41%, an inhibition [20] of 10% and an inhibition [21] of 6.54%. For the same compound, the inhibition [22] was 8.19%, the inhibition (Rattus norvegicus [23]) was 0.42% and the inhibition [24] was 91.1%. For the same compound, the inhibition [25] was -5.97%, the CC50 [26] was > 50000 nM and the pEC50 [27] was 7.40. The inhibition [28] was “Active”, the remaining at 8 h [29] was 99% and the Stability [30] was 95.9%. The fraction unbound at 10 µM [31] was 0.23, the “inhibition (INH)” value (Cytochrome P450 1A2) was 1.5% and the inhibition at 10 µM (CYP2C19) was 17%. The inhibition at 10 µM (CYP3A4) was 18%, the concentration at 2 h [32] was 190 nM and the concentration at 2 h [33] was 350 nM.
